# Source: PubChem BioAssay
# Only some compounds are listed: those with a hit (about 2.1% of all), similar ones and a draw of the others.
# RTF Ca sens inh – cardiac RTF calcium desensitization. P19429+P45379. AID 493244. 340,000 tested, 0.12% active. inhibition, % at 7.15 µM. IANBD-labeled cardiac RTF, Ca2+ fluorescence;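 active = inhibition above the mean inhibition of all tested compounds plus 3 SD, cut at about 17% in these data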;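 also: assay run at fixed EC70 calcium of 1.6 mM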
# UCH37 inh – human UCH37 deubiquitinating enzyme inhibition | Q9Y5K5 | purified proteasome/UCH37, Ub-AMC cleavage fluorescence | inhibition, % (concentration not given with the values) | 330,000 tested, 0.33% active | AID 588478;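 active = mean inhibition over replicate wells above about 20%, limit read from the data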
# Target sequence (Q9Y5K5 whole entry, looked up): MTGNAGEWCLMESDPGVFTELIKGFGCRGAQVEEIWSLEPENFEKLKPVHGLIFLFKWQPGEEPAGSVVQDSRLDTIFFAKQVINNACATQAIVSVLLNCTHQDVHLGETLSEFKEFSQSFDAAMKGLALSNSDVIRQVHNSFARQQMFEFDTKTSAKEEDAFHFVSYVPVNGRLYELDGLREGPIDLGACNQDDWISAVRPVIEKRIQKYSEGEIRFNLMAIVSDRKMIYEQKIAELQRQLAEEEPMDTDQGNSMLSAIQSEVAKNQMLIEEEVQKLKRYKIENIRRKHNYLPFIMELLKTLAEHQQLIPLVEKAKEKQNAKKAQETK
#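 Material: human UCH37 enzyme supplied as purified proteasome complex / Amount: 0.15 nM proteasome as dispensed / Buffer or medium: pH 7.4 Tris-HCl (50 mM) with ovalbumin, ATP-MgCl2, DTT / Times: preincubation 30 min, reaction 25 min, room temperature / Technique: AMC fluorescence from Ub-AMC cleavage, excitation 355 nm, emission 460 nm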
# cardiac RTF act – cardiac RTF calcium sensitization; P19429+P45379; IANBD-labeled TnC RTF fluorescence at EC20 calcium; 0% EC20 calcium, 100% full calcium; activation, % at 7.2 µM; 340,000 tested, 0.24% active;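 active = activation above the mean over all tested compounds plus 3 SD, cut at about 30% in these data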;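 also: rise in fluorescence read as greater calcium sensitivity of cardiac thin filaments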
# ARNT TACC3 PPI – disrupts binding between human ARNT and TACC3; Q9Y6A5; AlphaScreen His-ARNT PAS-B/GST-TACC3 binding, luminescence; TACC3 fragment carries E629A point mutation; inhibition, % at 9.99 µM; 390,000 tested, 0.66% active; AID 623870;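 active = mean inhibition of replicates at least 50% and at least half of replicates each reaching 50%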
# SUMO Mot1 rescue – blocks SUMOylation pathway, rescuing yeast Mot1-301 growth | S. cerevisiae Mot1-301 growth rescue, ATP luminescence, 38.5C; percent above DMSO median, 100 means doubled | growth rescue, % at 18.8 µM | 320,000 tested, 1% active | AID 2716;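 active = every valid replicate shows activation above 250% relative to neutral control wells; inactive = the rest, any valid replicate at or below 250%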
# Efflux pump inh – blocks antifungal efflux pumps in multiplex yeast assay | S. cerevisiae Candida pump triplex, Nile Red efflux | AID 485275 | inhibition, % at 10 µM | 330,000 tested, 0.44% active;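 active = plate passing quality check with inhibition over a set limit, or well fluorescence over plate mean plus 4 SD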;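 also: Nile Red retained in pooled yeast measured as flow cytometry median fluorescence; higher means more Nile Red kept so more efflux inhibition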
# RTF inh confirm – cardiac RTF calcium sensitivity inhibition, confirmation. shares compounds with RTF Ca sens inh. reconstituted cardiac thin filaments, calcium sensitivity fluorescence. inhibition, % at 7.15 µM. 360 tested, 8% active. AID 504635; in the data active = inhibition above about 18%
# UCH37 confirm – UCH37 Ub-AMC cleavage inhibition, confirmed; shares compounds with UCH37 inh; Proteasome-bound UCH37, Ub-AMC cleavage fluorescence; inhibition, % at 20 µM; 480 tested, 27% active; AID 624100;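 active = average inhibition over replicates above about 50%, so the earlier screening hit is confirmed, limit read from the data; inactive = the rest, counted as false positives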;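 also: based on cleavage rate fitted by regression over a 30 min kinetic read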
# ARNT Alpha ctr – counter-screen for ARNT/TACC3 inhibitors: AlphaScreen artifacts | His-ARNT PASB-GST AlphaScreen artifact counter-screen, luminescence | 1,200 tested, 50% active | AC50, µM (top dose mostly 68 µM) | AID 651705 | shares compounds with ARNT TACC3 PPI;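 active = every separate test run was called active for a drop in luminescence, with AC50 within twice the top valid dose, actives reach about 71 µM in these data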
# Hits are given with their value; n = inactive; x = not tested or not shown.
SMILES,RTF Ca sens inh,UCH37 inh,cardiac RTF act,ARNT TACC3 PPI,SUMO Mot1 rescue,Efflux pump inh,RTF inh confirm,others
CC1=Nn2c(nnc2-c2ccccc2F)SC1,n,n,n,n,n,n,x,
COc1cc(/C=C2\SC(=S)N(NS(=O)(=O)c3ccccc3)C2=O)ccc1O,n,n,n,n,n,n,x,
COc1cccc(-n2c(C)c3c(OC)cccc(=O)c3c2C)c1,25,n,n,n,n,n,n,
CC(=NNC(N)=O)c1ccc(Cl)cc1,x,n,x,x,x,x,x,
CCC1C(c2ccccc2)N(C)C(c2ccccc2)CC1(O)c1ccccc1 (centres undefined),n,n,n,n,n,n,x,
CC(=O)N1C(=O)/C(=C2\SC(=S)N(c3c(C)n(C)n(-c4ccccc4)c3=O)C2=O)c2ccccc21,n,25,n,n,n,n,x,UCH37 confirm=n
C=C1c2cccc(O)c2C(=O)C2C(=O)[C@]3(O)C(=O)C(C(N)=O)C(=O)[C@@H](N(C)C)[C@@H]3[C@@H](O)[C@H]12 (some centres undefined),61,n,n,54,x,n,n,ARNT Alpha ctr=n
CC(=O)C(=NNc1ccc(Cl)cc1Cl)Sc1nnc(-c2ccccc2)n1-c1ccccc1,x,n,x,x,x,x,x,
CCC(Oc1ccc(Br)cc1Cl)C(=O)Nc1nnc(C2CC2)s1 (centres undefined),n,n,n,n,n,n,x,
Cc1ccc(/C=C2\SC(=S)N(Cc3ccccc3)C2=O)o1,n,n,n,n,n,n,x,
CCCCNC(=O)CSc1nc2ccc(N3CCOCC3)cc2c(=O)n1Cc1ccc(OC)cc1,19,n,n,n,x,x,n,
O=C1NC(=S)S/C1=C\C=C\c1ccc([N+](=O)[O-])o1,31,28,n,n,x,x,20,UCH37 confirm=n
Cn1c(COc2ccccc2O)[n+](C)c2ccccc21,n,n,n,n,n,n,x,
O=c1[nH]c(=S)[nH]c2c1C(c1ccc(Br)cc1)c1c([nH]c(=S)[nH]c1=O)O2,69,27,n,n,n,n,n,UCH37 confirm=n
O=C(NCc1cccnc1)c1cc(C(=O)C2CC2)c[nH]1,22,n,n,n,n,n,n,
CC(Cn1cnc([N+](=O)[O-])n1)=NNC(=O)c1ccc(Br)cc1,x,n,x,x,x,x,x,
O=C1c2ccc([N+](=O)[O-])cc2NC(c2ccco2)N1N=Cc1ccco1 (centres undefined),x,n,x,x,x,x,x,
Nc1ccc(-c2nc3ccc(N)cc3[nH]2)cc1,n,n,n,n,n,n,x,
Cc1cc(C)c(C=NNC(=O)c2nnn(-c3nonc3N)c2COc2ccc(F)cc2)c(C)c1,x,n,x,x,x,x,x,
C=CCNC(=S)NN=Cc1cn(C)c2ccccc12,x,n,x,x,x,x,x,
O=C(Nc1nnc(-c2cccs2)o1)c1ccco1,n,n,n,51,n,n,x,ARNT Alpha ctr=n
CC1(C)Cc2ccccc2C(c2cc3ccccc3oc2=O)=N1,n,36,n,n,n,n,x,UCH37 confirm=n
CCCC(C)NC1=NCCCCC1 (centres undefined),18,n,n,n,n,n,n,
O=C(NN=C/C=C\c1ccccc1[N+](=O)[O-])c1cccs1,x,n,x,x,x,x,x,
Cc1nc2c(-c3ccc(Cl)cc3)cnn2c(N)c1-c1ccc(F)cc1,n,n,n,n,n,n,x,
SMILES,RTF Ca sens inh,UCH37 inh,cardiac RTF act,ARNT TACC3 PPI,SUMO Mot1 rescue,Efflux pump inh,RTF inh confirm,others
CC(=NOC(=O)c1ccc(C)cc1)c1ccc(N2C(=O)C3CCCCC3C2=O)cc1 (centres undefined),x,n,x,x,x,x,x,
CC(C)[C@H](NC(=O)N1c2ccccc2NC(=O)[C@@H]1C(C)C)C(=O)N[C@@H](Cc1ccccc1)C(=O)O,n,n,n,n,n,n,x,
CCC(NC(=O)c1cc(COc2c(F)cccc2F)on1)c1ccncc1 (centres undefined),n,n,n,n,n,n,x,
S=C(NCC1CCCO1)N1CCN(c2ccccc2)CC1 (centres undefined),n,n,n,n,n,n,x,
O=[N+]([O-])c1cc(Cc2ccccc2)cc(C=Nc2ccc(N3CCOCC3)cc2)c1O,21,n,n,n,n,n,n,
COc1ccccc1N(CC(=O)N/N=C/c1c(O)ccc2ccccc12)S(C)(=O)=O,26,x,n,83,n,n,n,
O=C(O)/C=C/C(O)c1ccc(Cl)cc1 (centres undefined),18,x,n,n,n,n,n,
O=[N+]([O-])c1cc(C=NO)ccc1N1CCCC1,x,n,x,x,x,x,x,
O=C(Nc1nnc(-c2ccccc2)o1)Nc1ccc(F)cc1F,17,n,n,n,n,n,n,
Cc1cc(C)n2c(SCC(=O)Nc3cc(C)on3)nnc2n1,18,n,n,n,n,n,n,
O=C1N[C@@H](Cc2ccccc2)C(=O)N2[C@@H]3N(S(=O)(=O)c4ccccc4)c4ccccc4[C@]3(Br)C[C@@H]12,n,n,n,n,n,n,x,
Cc1ccc(Cn2cccc(NS(C)(=O)=O)c2=O)cc1,n,n,n,64,x,x,x,ARNT Alpha ctr=n
Cc1cc(=O)[nH]c(-n2[nH]c3c(c2=O)CCCC3)n1,n,n,n,58,x,n,x,ARNT Alpha ctr=n
O=C(Cc1ccc([N+](=O)[O-])cc1)NN=Cc1cccs1,x,n,x,x,x,x,x,
Cc1cccc([C@H]2[C@@H]3C=CCC[C@@H]3C(=O)N2Cc2ccccc2)c1,n,n,n,n,x,n,x,
NC(=S)NN=Cc1ccc(-n2nncc2-c2ccc(Cl)cc2)cc1,x,n,x,x,x,x,x,
O=C(O)C1Nc2c(O)cc(Cl)c([N+](=O)[O-])c2C2C=CCC12 (centres undefined),86,n,n,58,n,n,36,ARNT Alpha ctr=31µM
COc1ccc(C(=O)Nc2nc(-c3ccccn3)cs2)cc1S(=O)(=O)N1CCOCC1,n,n,n,62,n,n,x,ARNT Alpha ctr=9.7µM
COc1ccc(CN(C)C(=O)COC(=O)c2c(-c3ccccc3Cl)noc2C)cc1,18,n,n,n,n,n,n,
CC(COc1ccc(/C=C/c2ccccc2)cc1)[N+](C)(C)C (centres undefined),21,n,n,n,x,n,n,
Cc1cccc(NC(=O)CCN2CCCC(C)C2)c1 (centres undefined),59,n,n,n,n,n,n,
Cc1ccc(CN2CCN(N=Cc3cc(Br)cc(Br)c3O)CC2)c(C)c1,x,n,x,x,x,x,x,
COc1ccc(C(=O)CC(=O)C(=O)Nc2cc(C)ccc2C)cc1,n,n,n,n,n,n,x,
CC(C)Oc1ccccc1C=Nn1nnnc1N,x,n,x,x,x,x,x,
Cc1nc2c(-c3ccc(F)cc3)cnn2c(N)c1-c1ccccc1,20,n,n,n,n,n,n,
N#Cc1c(-n2cccc2C=NO)sc2c1CCCC2,x,n,x,x,x,x,x,
O=C(OCc1nnc(-c2ccccc2)o1)c1ccc([N+](=O)[O-])s1,n,80,n,n,n,n,x,UCH37 confirm=n
